Source: ChEMBL document CHEMBL3232922, “Discovery and SAR of 6-alkyl-2,4-diaminopyrimidines as histamine H₄ receptor antagonists” (J Med Chem, 2014)

Experiments:
[1] = AUC in Sprague-Dawley rat at 2 mg/kg, iv; assay type: ADME, organism-based; design: dose 2 mg/kg, route intravenous; details: plasma
[2] = AUC in Sprague-Dawley rat at 10 mg/kg, po; assay type: ADME, organism-based; design: dose 10 mg/kg, route oral; details: plasma
Canis familiaris [3] = assay: AUC in beagle dog at 2 mg/kg, iv; assay type: ADME, organism-based, Canis lupus familiaris, Plasma; design: dose 2 mg/kg, route intravenous; details: in vivo
[4] = AUC in beagle dog at 10 mg/kg, po; assay type: ADME, organism-based, Canis lupus familiaris; design: dose 10 mg/kg, route oral; details: plasma
Rattus norvegicus [5] = assay: Clearance in Sprague-Dawley rat at 2 mg/kg, iv; assay type: ADME, organism-based; design: dose 2 mg/kg, route intravenous; details: in vivo
Canis familiaris [6] = assay: Clearance in beagle dog at 2 mg/kg, iv; assay type: ADME, organism-based, Canis lupus familiaris; design: dose 2 mg/kg, route intravenous; details: in vivo
Rattus norvegicus [7] = assay: Volume of distribution at steady state in Sprague-Dawley rat at 2 mg/kg, iv; assay type: ADME, organism-based; design: dose 2 mg/kg, route intravenous; details: in vivo
[8] = Volume of distribution at steady state in beagle dog at 2 mg/kg, iv; assay type: ADME, organism-based, Canis lupus familiaris; design: dose 2 mg/kg, route intravenous; details: in vivo, read-out: Vdss
Rattus norvegicus [9] = assay: Half life in Sprague-Dawley rat at 2 mg/kg, iv; assay type: ADME, organism-based; design: dose 2 mg/kg, route intravenous; details: in vivo
[10] = Half life in Sprague-Dawley rat at 10 mg/kg, po; assay type: ADME, organism-based; design: dose 10 mg/kg, route oral; details: in vivo
[11] = Half life in beagle dog at 2 mg/kg, iv; assay type: ADME, organism-based, Canis lupus familiaris; design: dose 2 mg/kg, route intravenous; details: in vivo
[12] = Half life in beagle dog at 10 mg/kg, po; assay type: ADME, organism-based, Canis lupus familiaris; design: dose 10 mg/kg, route oral; details: in vivo
[13] = Oral bioavailability in Sprague-Dawley rat at 10 mg/kg; assay type: ADME, organism-based; details: in vivo
[14] = Oral bioavailability in beagle dog at 10 mg/kg; assay type: ADME, organism-based, Canis lupus familiaris; details: in vivo
Histamine H4 receptor [15] = molecular target: T1, Histamine H4 receptor (Homo sapiens, UniProt Q9H3N8); assay: Displacement of [3H]histamine from human recombinant histamine H4 receptor expressed in SK-N-MC cells after 45 mins by competition binding analysis; assay type: cell-based
T1 sequence (Q9H3N8 whole entry): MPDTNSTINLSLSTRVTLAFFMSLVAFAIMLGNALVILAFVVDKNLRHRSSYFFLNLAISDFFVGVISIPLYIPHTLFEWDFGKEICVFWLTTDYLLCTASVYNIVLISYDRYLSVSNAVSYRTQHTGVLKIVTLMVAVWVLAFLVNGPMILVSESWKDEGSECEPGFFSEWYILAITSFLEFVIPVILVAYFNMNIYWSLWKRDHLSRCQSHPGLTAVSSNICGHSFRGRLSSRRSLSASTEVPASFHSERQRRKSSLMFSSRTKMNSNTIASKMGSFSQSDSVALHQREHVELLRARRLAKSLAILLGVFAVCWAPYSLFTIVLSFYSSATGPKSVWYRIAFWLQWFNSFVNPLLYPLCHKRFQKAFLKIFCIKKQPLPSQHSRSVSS

Histamine H4 receptor [16] = molecular target: T1, Histamine H4 receptor; assay: Agonist activity at human H4 receptor; details: read-out: EC50
Histamine H4 receptor [17] = molecular target: T1, Histamine H4 receptor; assay: Antagonist activity at human histamine H4 receptor expressed in SK-N-MC cells assessed as reduction of histamine-induced inhibition of cAMP-mediated beta-galactosidase reporter gene activity treated 10 mins prior to histamine challenge by microplate reader analysis; assay type: functional, cell-based; details: read-out: pA2 (converted)
Histamine H4 receptor [18] = molecular target: T2, Histamine H4 receptor (Mus musculus, UniProt Q91ZY2); assay: Displacement of [3H]histamine from mouse histamine H4 receptor expressed in SK-N-MC cells after 45 mins by competition binding analysis; assay type: cell-based
T2 sequence (Q91ZY2 whole entry): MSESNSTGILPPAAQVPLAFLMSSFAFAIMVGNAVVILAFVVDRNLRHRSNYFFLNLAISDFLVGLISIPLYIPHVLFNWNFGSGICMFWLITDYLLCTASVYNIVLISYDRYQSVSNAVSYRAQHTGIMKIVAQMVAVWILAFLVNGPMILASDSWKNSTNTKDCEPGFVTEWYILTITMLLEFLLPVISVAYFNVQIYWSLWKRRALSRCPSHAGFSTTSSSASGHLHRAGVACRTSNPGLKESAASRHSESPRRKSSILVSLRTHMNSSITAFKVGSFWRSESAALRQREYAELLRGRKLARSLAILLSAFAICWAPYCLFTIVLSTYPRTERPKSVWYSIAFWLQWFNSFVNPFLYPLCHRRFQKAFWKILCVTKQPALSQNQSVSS
Method in brief: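 Transfected cells expressing the H4 receptor, competition against [3H]histamine. Ki is the geometric mean of at least three independent determinations (each in triplicate), calculated by the Cheng–Prusoff equation.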

Histamine H4 receptor [19] = molecular target: T2, Histamine H4 receptor; assay: Antagonist activity at mouse histamine H4 receptor expressed in SK-N-MC cells assessed as reduction of histamine-induced inhibition of cAMP-mediated beta-galactosidase reporter gene activity treated 10 mins prior to histamine challenge by microplate reader analysis; assay type: functional, cell-based; details: read-out: pA2 (converted)
Histamine H3 receptor = Histamine H3 receptor (Homo sapiens, UniProt Q9Y5N1); assay: Displacement of [3H]N-alpha-methylhistamine from human recombinant histamine H3 receptor expressed in SK-N-MC cells after 45 mins by competition binding analysis; assay type: cell-based
Sequence of Histamine H3 receptor (Q9Y5N1 whole entry): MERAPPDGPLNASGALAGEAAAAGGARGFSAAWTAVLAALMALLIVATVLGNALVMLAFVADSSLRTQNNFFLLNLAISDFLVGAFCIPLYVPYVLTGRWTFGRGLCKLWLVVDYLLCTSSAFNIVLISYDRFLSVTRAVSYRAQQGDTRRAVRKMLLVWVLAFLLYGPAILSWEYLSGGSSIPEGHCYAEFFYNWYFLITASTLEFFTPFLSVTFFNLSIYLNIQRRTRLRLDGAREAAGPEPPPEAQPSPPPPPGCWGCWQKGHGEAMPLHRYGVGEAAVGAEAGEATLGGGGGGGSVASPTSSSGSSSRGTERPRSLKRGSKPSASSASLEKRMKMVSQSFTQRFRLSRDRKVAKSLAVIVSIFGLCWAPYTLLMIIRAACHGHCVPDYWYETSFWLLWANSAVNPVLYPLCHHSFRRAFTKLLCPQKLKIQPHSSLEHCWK

[20] = Half life in human microsomes; assay type: ADME, Microsome
[21] = Half life in rat microsomes; assay type: ADME, Microsome
[22] = molecular target: Voltage-gated inwardly rectifying potassium channel KCNH2 (Homo sapiens, UniProt Q12809); assay: Inhibition of human ERG channel transfected in HEK293 cells assessed as reduction in delayed rectifier current by patch clamp assay; assay type: cell-based
Sequence of Voltage-gated inwardly rectifying potassium channel KCNH2 (Q12809 whole entry): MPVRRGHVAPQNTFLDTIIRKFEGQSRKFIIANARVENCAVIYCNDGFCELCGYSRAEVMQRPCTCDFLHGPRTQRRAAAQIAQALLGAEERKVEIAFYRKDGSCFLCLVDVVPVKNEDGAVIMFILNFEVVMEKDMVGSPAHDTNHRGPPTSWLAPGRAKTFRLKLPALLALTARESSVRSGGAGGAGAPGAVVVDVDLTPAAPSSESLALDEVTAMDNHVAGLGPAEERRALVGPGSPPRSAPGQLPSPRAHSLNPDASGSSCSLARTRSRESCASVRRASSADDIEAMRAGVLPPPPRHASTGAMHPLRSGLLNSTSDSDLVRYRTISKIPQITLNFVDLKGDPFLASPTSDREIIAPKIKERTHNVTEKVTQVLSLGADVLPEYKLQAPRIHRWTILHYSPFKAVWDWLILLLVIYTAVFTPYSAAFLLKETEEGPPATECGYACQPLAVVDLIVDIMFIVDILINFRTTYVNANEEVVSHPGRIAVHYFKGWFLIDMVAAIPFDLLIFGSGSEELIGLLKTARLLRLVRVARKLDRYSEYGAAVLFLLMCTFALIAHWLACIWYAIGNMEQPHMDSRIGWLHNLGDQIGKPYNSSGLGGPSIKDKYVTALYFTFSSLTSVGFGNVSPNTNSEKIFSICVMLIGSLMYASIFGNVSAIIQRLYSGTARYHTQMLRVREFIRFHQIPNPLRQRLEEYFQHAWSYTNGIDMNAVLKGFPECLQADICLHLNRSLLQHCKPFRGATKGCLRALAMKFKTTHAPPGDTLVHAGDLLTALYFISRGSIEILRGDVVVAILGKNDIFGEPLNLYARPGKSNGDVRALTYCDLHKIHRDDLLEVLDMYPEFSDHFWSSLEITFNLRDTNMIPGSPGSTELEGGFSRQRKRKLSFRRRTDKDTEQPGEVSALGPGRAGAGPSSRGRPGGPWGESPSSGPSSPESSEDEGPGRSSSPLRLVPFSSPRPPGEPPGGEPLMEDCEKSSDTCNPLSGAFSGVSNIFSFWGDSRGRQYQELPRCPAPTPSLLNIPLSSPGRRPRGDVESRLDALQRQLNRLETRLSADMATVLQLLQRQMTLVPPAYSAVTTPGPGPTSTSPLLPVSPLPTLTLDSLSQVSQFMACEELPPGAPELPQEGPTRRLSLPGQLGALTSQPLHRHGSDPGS
Method in brief: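 The delayed rectifier current (IKr) was recorded in hERG-transfected HEK293 cells with the compound at 3 μM.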

hERG (KCNH2) = hERG (KCNH2) (Homo sapiens, UniProt Q12809); assay: Inhibition of human ERG channel transfected in HEK293 cells assessed as reduction in delayed rectifier current at 3 uM by patch clamp assay; assay type: cell-based; details: HEK293 cells transfected with human ERG channel
Sequence of hERG (KCNH2) (Q12809 whole entry): as above

Histamine H4 receptor [23] = molecular target: T2, Histamine H4 receptor; assay: Partial agonist activity at mouse histamine H4 receptor
[24] = Permeability from apical to basolateral side in human Caco cells; assay type: ADME, cell-based; details: Caco-2, read-out: permeability
[25] = Permeability from basolateral to apical side in human Caco cells; assay type: ADME, cell-based; details: Caco-2, read-out: permeability
[26] = Half life in rat at 2 mg/kg, iv; assay type: ADME, organism-based; design: dose 2 mg/kg, route intravenous; details: in vivo
[27] = AUC in rat at 2 mg/kg, iv; assay type: ADME, organism-based; design: dose 2 mg/kg, route intravenous; details: plasma
[28] = Clearance in rat at 2 mg/kg, iv; assay type: ADME, organism-based; design: dose 2 mg/kg, route intravenous; details: in vivo
[29] = Volume of distribution at steady state in rat at 2 mg/kg, iv; assay type: ADME, organism-based; design: dose 2 mg/kg, route intravenous; details: in vivo, read-out: Vdss
[30] = Oral bioavailability in rat at 10 mg/kg; assay type: ADME, organism-based; details: in vivo
[31] = Half life in rat at 10 mg/kg, po; assay type: ADME, organism-based; design: dose 10 mg/kg, route oral; details: in vivo
[32] = Cmax in rat at 10 mg/kg, po; assay type: ADME, organism-based; design: dose 10 mg/kg, route oral; details: in vivo
[33] = Tmax in Sprague-Dawley rat at 10 mg/kg, po; assay type: ADME, organism-based; design: dose 10 mg/kg, route oral; details: in vivo
[34] = Tmax in beagle dog at 10 mg/kg, po; assay type: ADME, organism-based, Canis lupus familiaris; design: dose 10 mg/kg, route oral; details: in vivo
[35] = Initial plasma concentration in Sprague-Dawley rat at 2 mg/kg, iv; assay type: ADME, organism-based; design: dose 2 mg/kg, route intravenous
[36] = Cmax in Sprague-Dawley rat at 10 mg/kg, po; assay type: ADME, organism-based; design: dose 10 mg/kg, route oral; details: in vivo
[37] = Initial plasma concentration in beagle dog at 2 mg/kg, iv; assay type: ADME, organism-based, Canis lupus familiaris; design: dose 2 mg/kg, route intravenous
[38] = Cmax in beagle dog at 10 mg/kg, po; assay type: ADME, organism-based, Canis lupus familiaris; design: dose 10 mg/kg, route oral; details: in vivo

Work on `Nc1nc(C2CCCC2)cc(N2CCNCC2)n1` yielded an AUC [1] of 20.6 µM·h, an AUC [2] of 8.2 µM·h and an AUC (Canis familiaris [3]) of 5.38 µM·h. The AUC [4] was 30.8 µM·h, the CL (Rattus norvegicus [5]) was 7.03 mL/min/kg and the CL (Canis familiaris [6]) was 353.2 mL/min/kg. The Vdss (Rattus norvegicus [7]) was 3.1 L/kg, the Vd [8] was 24.4 L/kg and the t1/2 (Rattus norvegicus [9]) was 2.2 h. It also gave a half-life [10] of 8.7 h, a half-life [11] of 10.8 h and a half-life [12] of 9.01 h. For the same compound, the bioavailability [13] was 20.7%, the bioavailability [14] was 114% and the Ki (Histamine H4 receptor [15]) was 1.2 nM. It also gave an EC50 (Histamine H4 receptor [16]) of over 10000 nM, a Kb (Histamine H4 receptor [17]) of 0.316 nM and a Ki (Histamine H4 receptor [18]) of 20 nM. It also gave a Kb (Histamine H4 receptor [19]) of 10 nM, a Ki (Histamine H3 receptor) of 24 nM and a half-life [20] of over 1.67 h. The half-life [21] was 1.43 h, the INH [22] was over 10 µM and the inhibition at 3 µM (hERG (KCNH2)) was 21%. The EC50 (Histamine H4 receptor [23]) was 7.3 nM, the Papp A→B [24] was 32 ×10⁻⁶ cm/s and the Papp B→A [25] was 16 ×10⁻⁶ cm/s. The half-life [26] was 1.1 h, the AUC [27] was 5 µM·h and the clearance [28] was 10.5 mL/min/kg. For the same compound, the Vd [29] was 2.7 L/kg, the bioavailability [30] was 20% and the half-life [31] was 9 h. It also gave a Cmax [32] of 310 nM, a Tmax [33] of 2 h and a Tmax [34] of 4 h. The C0 [35] was 25000 nM, the Cmax [36] was 600 nM and the C0 [37] was 1760 nM. It also gave a Cmax [38] of 1490 nM.
